GPR7 antagonist: GPR7 receptor antagonists, primary screen, cell-based, fluorescence, single concentration. actives 1.1% (n = 290,000). inhibition, % at 4.4 µM. AID 1861, 2009. Neuropeptides B/W receptor type 1 (Homo sapiens), P48145. GPR7-expressing cells, fluorescence antagonist assay; in the data active = inhibition above about 16%, passing the limit was not always enough;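 note: cells stimulated with the agonist NPW; 0% = agonist with vehicle and 100% = vehicle without agonist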
Target sequence (P48145 whole entry, looked up): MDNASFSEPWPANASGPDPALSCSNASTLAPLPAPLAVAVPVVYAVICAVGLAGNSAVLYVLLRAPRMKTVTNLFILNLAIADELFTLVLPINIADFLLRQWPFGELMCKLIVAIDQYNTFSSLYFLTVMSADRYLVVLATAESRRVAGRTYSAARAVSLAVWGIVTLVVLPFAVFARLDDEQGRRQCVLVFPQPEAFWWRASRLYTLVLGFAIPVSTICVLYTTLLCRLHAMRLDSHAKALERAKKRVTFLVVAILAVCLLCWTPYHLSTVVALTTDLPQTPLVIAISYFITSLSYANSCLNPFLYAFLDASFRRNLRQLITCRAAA
TAAR1 antag: human TAAR1 antagonists, primary screen, Fluo-8 calcium fluorescence, CHO RD-HGA16 cells; inhibition, % at 3 µM; antagonist; Trace amine-associated receptor 1 (Homo sapiens), Q96RJ0; actives 1.5% (n = 360,000);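 active = inhibition above a per-plate cutoff, the mean inhibition of test compounds on that plate plus 3 SD, cut at about 49% in these data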;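 note: 0% = DMSO plus EC80 beta-PEA response and 100% = DMSO alone without agonist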
Target sequence (Q96RJ0 whole entry, looked up): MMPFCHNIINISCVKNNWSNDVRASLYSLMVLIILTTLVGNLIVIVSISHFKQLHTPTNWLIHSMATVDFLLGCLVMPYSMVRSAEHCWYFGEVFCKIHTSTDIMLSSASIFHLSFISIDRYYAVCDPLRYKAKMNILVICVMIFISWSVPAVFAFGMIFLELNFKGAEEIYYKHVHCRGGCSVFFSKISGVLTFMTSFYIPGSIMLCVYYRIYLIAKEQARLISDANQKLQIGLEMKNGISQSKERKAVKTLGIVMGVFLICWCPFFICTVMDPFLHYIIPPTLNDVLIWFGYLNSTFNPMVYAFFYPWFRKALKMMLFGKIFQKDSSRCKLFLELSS
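Test system – hTAAR1-expressing CHO RD-HGA16 cells, Gα16-coupled · Also added – β-PEA at EC80 concentration, post-compound challenge · Compound – 3 µM, single point · Incubation – dye loading 75 min at 37 °C, then 30 min room temperature · Measured by – Fluo-8 intracellular calcium dye fluorescence, real-time kinetic reads · Benchmarks – vehicle and agonist controls · Replicates – singlicate, one well per test compound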
DAGLB inh: DAGLB lipase inhibitors, primary screen, biochemical, fluorescence, HTS; AID 504411, 2011; actives 0.059% (n = 340,000); inhibition, % at 5.17 µM; HEK293T DAGLB membrane lysate, EnzChek fluorogenic substrate; Diacylglycerol lipase-beta (Homo sapiens), Q8NCG7; in the data active = inhibition above about 34%;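 note: 0% = enzyme with vehicle and 100% = wells lacking enzyme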
TAAR1 ag: human TAAR1 agonists, primary screen, Fluo-8 calcium fluorescence, CHO RD-HGA16 cells. Trace amine-associated receptor 1 (Homo sapiens), Q96RJ0. actives 0.99% (n = 360,000). vehicle wells 0%, saturating PEA agonist 100%. activation, % at 3 µM;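 active = activation above the mean activation of all test compounds in the run plus 3 SD, cut at about 38% in these data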
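Assay system: CHO-derived RD-HGA16 cells with stable Gα16 and human TAAR1; timing: 17-24 h seeding, 75 min 37 °C dye, 30 min RT; read-out: % activation from peak over basal fluorescence ratio, DMSO-to-PEA scaled; measured by: kinetic Fluo-8 calcium fluorescence; benchmarks: low control DMSO, high control PEA (EC100); doses: 3 µM single concentration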
MPTP inh: mitochondrial permeability transition pore inhibitors, primary screen, biochemical, isolated mouse mitochondria, absorbance; actives 1.4% (n = 360,000); inhibition, % at 10 µM; Ca2+ swelling absorbance, 30 min;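 active = inhibition of 50% or more, scaled per plate between neutral and stimulator controls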;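 note: 0% = DMSO wells given calcium and 100% = 1 mM EGTA wells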
TAAR1 ag confirm: human TAAR1 agonists, retest of hits, confirmation, Fluo-8 calcium fluorescence, CHO RD-HGA16 cells | shares compounds with TAAR1 ag | AID 651783, 2012 | actives 82% (n = 2,400) | scaled: DMSO 0%, maximal phenethylamine 100% | activation, % at 3 µM;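 active = activation above a cutoff set at the run's mean compound activation plus 3 SD, cut at about 39% in these data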
Ga16 ag counter: nonselective calcium mobilization agonists, CHO-Ga16 cells, counter-screen for hTAAR1 agonist project, cell-based, fluorescence, CHO-Ga16 parental line | shares compounds with TAAR1 ag | activation, % at 3 µM | actives 50% (n = 2,400) | Fluo-8 calcium fluorescence; normalized to maximal ATP response, DMSO zero;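 active = activation above the run cutoff, the mean activation over all tested wells plus 3 SD, cut at about 12% in these data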;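 note: 0% = DMSO wells and 100% = maximal ATP response on the peak over basal ratio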
TAAR1 desens: TAAR1 desensitization by agonist hits, confirmation, counter-screen for TAAR1 agonist project, cell-based, fluorescence, tachyphylaxis; shares compounds with TAAR1 ag; CHO RD-HGA16 hTAAR1, Fluo-8 calcium, beta-PEA response inhibition; inhibition, % at 3 µM; actives 46% (n = 2,400);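 active = inhibition above the run cutoff, the mean inhibition of all test compounds plus 3 SD, cut at about 49% in these data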;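 note: beta-PEA stimulus applied at its EC80; loss of beta-PEA calcium signal after compound pretreatment read as receptor desensitization; 0% = DMSO with beta-PEA at EC80 and 100% = DMSO alone without agonist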
Ga16 antag count: inhibition of ATP-evoked calcium response in CHO-Ga16 cells, counter-screen for TAAR1 agonist project, cell-based, fluorescence; shares compounds with TAAR1 ag; CHO-Ga16 ATP-induced calcium, Fluo-8 fluorescence; actives 39% (n = 2,400); inhibition, % at 3 µM;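 active = inhibition above the plate's mean compound inhibition plus 3 SD, computed per plate, cut at about 22% in these data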;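 note: 0% = EC80 ATP with DMSO and 100% = DMSO wells without ATP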
Active calls of the source: *; · = not tested or not shown. In the library only some 4% were active in any assay of this set; here they are far more common.

SMILES	GPR7 antagonist	TAAR1 antag	DAGLB inh	TAAR1 ag	MPTP inh	TAAR1 ag confirm	Ga16 ag counter	TAAR1 desens	Ga16 antag count
Cc1ccc(S(=O)(=O)NC2=NCN(CCc3ccccc3)CN2)cc1	-9	3	3	64*	0	43*	0	2	8
CC(=O)NNC(=S)Nc1cc(S(=O)(=O)N(C)C)ccc1C	-5	-8	1	2	-2	·	·	·	·
CCCCNC(=O)c1nc(C2CCN(S(=O)(=O)c3cccc(C(F)(F)F)c3)CC2)oc1-c1ccccc1	·	0	·	0	0	·	·	·	·
Cc1ccc(NS(=O)(=O)c2ccc(NC(=O)N3CCCCC3)cc2)cc1	16	-4	2	52*	0	46*	14*	15	21
COc1ccc(/C=C2\CN(Cc3ccccc3)C/C(=C\c3ccc(OC)cc3)C2=O)cc1	-7	21	-2	6	2	·	·	·	·
Cc1cccc(-n2ncc3c(N4CCOCC4)ncnc32)c1	4	-6	-2	3	-2	·	·	·	·
CC(=O)c1ccc(NC(=S)NCCc2ccc(S(N)(=O)=O)cc2)cc1	-6	6	1	0	1	·	·	·	·
CC1(C)CCC(=O)N2CC[C@H]3C[C@H](OC(=O)Nc4ccccc4)C[C@@H]1[C@H]32	3	10	-1	58*	2	52*	5	16	10
CC(=O)C1=CCC(c2ccccc2)N(S(=O)(=O)c2ccccc2)C1 (centres undefined)	·	-11	·	5	1	·	·	·	·
Cc1ccc(C(=O)N2CCC(Cc3ccccc3)CC2)cc1[N+](=O)[O-]	3	18	-10	10	-1	·	·	·	·
CCCCN(C)CCC(=O)Nc1ccc2c(c1)CCC2	-1	9	-1	44*	-1	69*	1	16	-1
CC1CCCN(CCC(=O)c2ccccc2)C1 (centres undefined)	·	25	0	72*	-1	85*	4	40	5
CCOc1ccc(NS(=O)(=O)c2ccc(NC(=S)NC(=O)C(C)C)cc2)cc1	14	14	-2	59*	1	42*	20*	9	17
CCNC(=O)C1(C)CCN(C(=O)c2ccc3snnc3c2)C1 (centres undefined)	·	-4	·	0	-2	·	·	·	·
CCOC(=O)C[C@@H]1OC[C@H](C)N1S(=O)(=O)c1ccc(C)cc1	·	-18	·	0	1	·	·	·	·
Fc1ccccc1N1CCN(C(c2cccs2)c2nnnn2CCc2ccccc2)CC1 (centres undefined)	-4	27	-15	77*	1	83*	0	56*	6
OC(c1ccccc1)(c1ccccc1)C1CCN(CCCOc2ccc(-c3ccncc3)cc2)CC1	·	53*	·	42*	·	46*	27*	54*	36*
Cc1cc2nc(NCCCO)n(CC(=O)c3cc(C(C)(C)C)c(O)c(C(C)(C)C)c3)c2cc1C	·	44	-4	49*	38	53*	30*	41	34*
Cc1ccc(-n2nnnc2SCC(=O)c2c(N)n(C3CC3)c(=O)[nH]c2=O)c(C)c1	·	-18	6	55*	-1	24	8	-6	-9
c1csc(-c2ccc3nncn3c2)c1	·	-5	·	1	0	·	·	·	·
COc1ccc(NC(=O)C2(C)CCN2CC2CCCCC2)cc1OC (centres undefined)	·	-29	·	-2	0	·	·	·	·
CNC(=O)C[C@H]1C(=O)N(C2CCCCC2)C[C@@H]1c1ccc(Br)cc1	·	-7	-1	0	0	·	·	·	·
Cc1nn(CCc2nn[nH]n2)c2nc(C(F)(F)F)cc(C(F)(F)F)c12	-5	-4	-1	7	-1	·	·	·	·
COc1ccc(C(c2nnnn2CCc2ccccc2)N2CCN(C3CCCC3)CC2)cc1 (centres undefined)	0	54*	0	71*	0	85*	2	61*	6
CCC(C)[C@H]1CNC(=S)N1CCc1cc(C(F)(F)F)cc(C(F)(F)F)c1 (some centres undefined)	-32	4	-8	1	0	·	·	·	·
SMILES	GPR7 antagonist	TAAR1 antag	DAGLB inh	TAAR1 ag	MPTP inh	TAAR1 ag confirm	Ga16 ag counter	TAAR1 desens	Ga16 antag count
CCOC(=O)C1C(=O)C=C(/C=C/c2ccc(N(C)C)cc2)CC1c1ccccc1 (centres undefined)	0	70*	-32	79*	6	69*	85*	85*	84*
CCc1ccc(C(=O)NCc2ccc(Cl)cc2Cl)cc1	14	-11	-7	-1	8	·	·	·	·
c1ccc(CCN=C2CCCc3c2[nH]c2ccccc32)cc1	17	96*	-6	95*	-1	99*	0	101*	9
COC(=O)Cc1c([C@H](C)[C@@H](OC)c2ccccc2Br)nnn1Cc1ccccc1	·	14	·	14	·	·	·	·	·
Cc1cc(C)n2nc(C(=O)NCCc3ccccc3)nc2n1	5	-4	1	63*	-1	54*	0	9	4
N#C/C(=C\c1ccc(O)cc1)C(=O)NCc1cccc(Cl)c1	8	38	-4	63*	-1	75*	37*	36	26*
O=C(O)c1ccc(N/N=C/C=C/c2ccccc2[N+](=O)[O-])cc1	19*	48	4	66*	1	51*	21*	53*	36*
COc1ccc(Cc2nnc(NC(=O)CSc3ccc(C)cc3)s2)cc1	-5	-13	5	8	1	·	·	·	·
O=C(Nc1ccc(C(F)(F)F)cc1)c1ccccc1	·	63*	-5	52*	2	17	12*	37	12
COc1cccc(S(=O)(=O)N(C)C[C@@H]2Oc3ncc(Br)cc3C(=O)N([C@H](C)CO)C[C@@H]2C)c1	·	13	·	0	·	·	·	·	·
CCOC(=O)c1c(C)n(C)c2cc(Br)c(OC)cc12	-3	-6	-3	6	0	·	·	·	·
CN(C)c1ccc(/C=C/C(=O)c2cccc(Br)c2)cc1	14	109*	-122	328*	0	126*	125*	85*	83*

Source: PubChem BioAssay
